Columns and labels:
[1] = melting temperature; fluorescence melt of hairpins on a sequencing array, two-state fit, raised by 9.35 °C to match UV melts; conditions: sodium 0.088 M
Summary of the method: (§1)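 Bootstrapped two-state fits yielded melting temperature and folding enthalpy for library hairpins. Cy3 fluorescence, with annealed Cy3 and quencher oligos, was imaged on a sequenced MiSeq flow cell in 50 mM Na-HEPES pH 8.0, 25 mM NaCl in 2.5 °C steps up to 60 °C, and normalised to pre-quench Cy3 and to control constructs. Four replicates were combined by inverse variance, and fitted temperatures were raised by 9.35 °C to match UV melts.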

[2] = folding enthalpy; higher = less favourable; fluorescence melt of hairpins on a sequencing array, two-state fit; conditions: sodium 0.088 M
Summary of the method: as §1

GATCACGACTGTGATC ((((((....))))))
Tm [1]: 64 °C | folding enthalpy [2]: -37.1 kcal/mol

GATCACGATTGTGATC ((((((....))))))
Tm [1]: 56.6 °C | folding enthalpy [2]: -33.2 kcal/mol

GATCACGCCCGTGATC ((((((....))))))
Tm [1]: 60.6 °C | folding enthalpy [2]: -39.8 kcal/mol

GATCACGGAAACATGATC (((((.(....).)))))
Tm [1]: 35.4 °C | folding enthalpy [2]: -26 kcal/mol

GATCACGGAAACGTGATC (((((((....)))))))
Tm [1]: 66.2 °C | folding enthalpy [2]: -34.2 kcal/mol

GATCACGGATGTGATC ((((((....))))))
Tm [1]: 67.5 °C | folding enthalpy [2]: -37.1 kcal/mol

GATCACGGTGGTGATC ((((((....))))))
Tm [1]: 58.3 °C | folding enthalpy [2]: -37.2 kcal/mol

GATCACGTAAGTGATC ((((((....))))))
Tm [1]: 69.3 °C | folding enthalpy [2]: -30.8 kcal/mol

GATCACGTGAGTGATC ((((((....))))))
Tm [1]: 69.2 °C | folding enthalpy [2]: -28.4 kcal/mol

GATCACGTGGGTGATC ((((((....))))))
Tm [1]: 57.1 °C | folding enthalpy [2]: -39.5 kcal/mol

GATCACTAACGTGATC ((((((....))))))
Tm [1]: 54.9 °C | folding enthalpy [2]: -33.1 kcal/mol

GATCACTACGGTGATC ((((((....))))))
Tm [1]: 58.7 °C | folding enthalpy [2]: -37.9 kcal/mol

GATCACTCAAGTGATC ((((((....))))))
Tm [1]: 57 °C | folding enthalpy [2]: -49.2 kcal/mol

GATCACTCATGTGATC ((((((....))))))
Tm [1]: 57 °C | folding enthalpy [2]: -40.5 kcal/mol

GATCACTCCTGTGATC ((((((....))))))
Tm [1]: 59.7 °C | folding enthalpy [2]: -33.9 kcal/mol

GATCACTCGCGTGATC ((((((....))))))
Tm [1]: 57.1 °C | folding enthalpy [2]: -44.5 kcal/mol

GATCACTGACGTGATC ((((((....))))))
Tm [1]: 54.3 °C | folding enthalpy [2]: -32 kcal/mol

GATCACTGCAGTGATC ((((((....))))))
Tm [1]: 61.7 °C | folding enthalpy [2]: -44.7 kcal/mol

GATCACTTACGTGATC ((((((....))))))
Tm [1]: 57.4 °C | folding enthalpy [2]: -38.1 kcal/mol

GATCACTTCGGTGATC ((((((....))))))
Tm [1]: 57.4 °C | folding enthalpy [2]: -40 kcal/mol

GATCACTTGTGTGATC ((((((....))))))
Tm [1]: 56.1 °C | folding enthalpy [2]: -40.4 kcal/mol

GATCACTTTGGTGATC ((((((....))))))
Tm [1]: 57.8 °C | folding enthalpy [2]: -42.3 kcal/mol

GATCAGAAATCTGATC ((((((....))))))
Tm [1]: 46 °C | folding enthalpy [2]: -35.2 kcal/mol

GATCAGAAGACTGATC ((((((....))))))
Tm [1]: 44.9 °C | folding enthalpy [2]: -29.1 kcal/mol

GATCAGAAGCTGATC ((((((...))))))
Tm [1]: 48 °C | folding enthalpy [2]: -33 kcal/mol

GATCAGACCACTGATC ((((((....))))))
Tm [1]: 49.4 °C | folding enthalpy [2]: -37.1 kcal/mol

GATCAGACGCCTGATC ((((((....))))))
Tm [1]: 50 °C | folding enthalpy [2]: -40.1 kcal/mol

GATCAGACGCTGATC ((((((...))))))
Tm [1]: 47.7 °C | folding enthalpy [2]: -34.2 kcal/mol

GATCAGACTCCTGATC ((((((....))))))
Tm [1]: 47.5 °C | folding enthalpy [2]: -36.1 kcal/mol

GATCAGACTTCTGATC ((((((....))))))
Tm [1]: 50.3 °C | folding enthalpy [2]: -36.3 kcal/mol

GATCAGAGAACTGATC ((((((....))))))
Tm [1]: 44.5 °C | folding enthalpy [2]: -30.5 kcal/mol

GATCAGAGACCTGATC ((((((....))))))
Tm [1]: 45.6 °C | folding enthalpy [2]: -34.6 kcal/mol

GATCAGATACTGATC ((((((...))))))
Tm [1]: 50.6 °C | folding enthalpy [2]: -34.2 kcal/mol

GATCAGATAGCTGATC ((((((....))))))
Tm [1]: 46.8 °C | folding enthalpy [2]: -38 kcal/mol

GATCAGATCCCTGATC ((((((....))))))
Tm [1]: 48.3 °C | folding enthalpy [2]: -31.8 kcal/mol

GATCAGATGCCTGATC ((((((....))))))
Tm [1]: 48.4 °C | folding enthalpy [2]: -23.8 kcal/mol

GATCAGATGGCTGATC ((((((....))))))
Tm [1]: 49.3 °C | folding enthalpy [2]: -30.4 kcal/mol

GATCAGCAGGCTGATC ((((((....))))))
Tm [1]: 59.2 °C | folding enthalpy [2]: -42.1 kcal/mol

GATCAGCCAGCTGATC ((((((....))))))
Tm [1]: 56.5 °C | folding enthalpy [2]: -40.1 kcal/mol

GATCAGCCGACTGATC ((((((....))))))
Tm [1]: 49.6 °C | folding enthalpy [2]: -35.5 kcal/mol

GATCAGCGAAAGCTATC (((.(((....))))))
Tm [1]: 32.6 °C | folding enthalpy [2]: -12 kcal/mol

GATCAGCGATCTGATC ((((((....))))))
Tm [1]: 50 °C | folding enthalpy [2]: -19.5 kcal/mol

GATCAGCGCCTGATC ((((((...))))))
Tm [1]: 48.7 °C | folding enthalpy [2]: -38.9 kcal/mol

GATCAGCGCGCTGATC ((((((....))))))
Tm [1]: 67.4 °C | folding enthalpy [2]: -43 kcal/mol

GATCAGCGTACTGATC ((((((....))))))
Tm [1]: 51.6 °C | folding enthalpy [2]: -30.2 kcal/mol

GATCAGCTTTCTGATC ((((((....))))))
Tm [1]: 50.5 °C | folding enthalpy [2]: -35 kcal/mol

GATCAGGAACCTGATC ((((((....))))))
Tm [1]: 54.5 °C | folding enthalpy [2]: -35 kcal/mol

GATCAGGAGCCTGATC ((((((....))))))
Tm [1]: 49.9 °C | folding enthalpy [2]: -31.6 kcal/mol

GATCAGGAGGCTGATC ((((((....))))))
Tm [1]: 48.2 °C | folding enthalpy [2]: -37.2 kcal/mol

GATCAGGATACTGATC ((((((....))))))
Tm [1]: 56 °C | folding enthalpy [2]: -33.8 kcal/mol

GATCAGGCATCTGATC ((((((....))))))
Tm [1]: 55.6 °C | folding enthalpy [2]: -45.1 kcal/mol

GATCAGGCGGCTGATC ((((((....))))))
Tm [1]: 53.2 °C | folding enthalpy [2]: -47.8 kcal/mol

GATCAGGGATCTGATC ((((((....))))))
Tm [1]: 57.1 °C | folding enthalpy [2]: -29.1 kcal/mol

GATCAGGGCACTGATC ((((((....))))))
Tm [1]: 59.8 °C | folding enthalpy [2]: -37.2 kcal/mol

GATCAGGGCCTGATC ((((((...))))))
Tm [1]: 53 °C | folding enthalpy [2]: -68.2 kcal/mol

GATCAGGGGCTGATC ((((((...))))))
Tm [1]: 47.5 °C | folding enthalpy [2]: -27.4 kcal/mol

GATCAGGGTCTGATC ((((((...))))))
Tm [1]: 49.7 °C | folding enthalpy [2]: -24.1 kcal/mol

GATCAGGTTACTGATC ((((((....))))))
Tm [1]: 57.6 °C | folding enthalpy [2]: -38.2 kcal/mol

GATCAGGTTCTGATC ((((((...))))))
Tm [1]: 50.5 °C | folding enthalpy [2]: -34.1 kcal/mol

GATCAGGTTGCTGATC ((((((....))))))
Tm [1]: 51.2 °C | folding enthalpy [2]: -46.3 kcal/mol

GATCAGTAAGCTGATC ((((((....))))))
Tm [1]: 52.3 °C | folding enthalpy [2]: -41.3 kcal/mol

GATCAGTACGCTGATC ((((((....))))))
Tm [1]: 53.8 °C | folding enthalpy [2]: -44.1 kcal/mol

GATCAGTAGCCTGATC ((((((....))))))
Tm [1]: 49.6 °C | folding enthalpy [2]: -31.4 kcal/mol

GATCAGTCCCCTGATC ((((((....))))))
Tm [1]: 49.3 °C | folding enthalpy [2]: -35.7 kcal/mol

GATCAGTCCGCTGATC ((((((....))))))
Tm [1]: 53.1 °C | folding enthalpy [2]: -53.2 kcal/mol

GATCAGTCGCCTGATC ((((((....))))))
Tm [1]: 51.5 °C | folding enthalpy [2]: -57.2 kcal/mol

GATCAGTCGCTGATC ((((((...))))))
Tm [1]: 49.8 °C | folding enthalpy [2]: -29.6 kcal/mol

GATCAGTGGACTGATC ((((((....))))))
Tm [1]: 51.8 °C | folding enthalpy [2]: -37 kcal/mol

GATCAGTTACTGATC ((((((...))))))
Tm [1]: 51.4 °C | folding enthalpy [2]: -41.7 kcal/mol

GATCAGTTTTCTGATC ((((((....))))))
Tm [1]: 52.3 °C | folding enthalpy [2]: -30.5 kcal/mol

GATCATAAGGATGATC ((((((....))))))
Tm [1]: 45.3 °C | folding enthalpy [2]: -32.5 kcal/mol

GATCATAATATGATC ((((((...))))))
Tm [1]: 46.3 °C | folding enthalpy [2]: -30.7 kcal/mol

GATCATAATGATGATC ((((((....))))))
Tm [1]: 45.6 °C | folding enthalpy [2]: -29.9 kcal/mol

GATCATACAAATGATC ((((((....))))))
Tm [1]: 44.6 °C | folding enthalpy [2]: -33.6 kcal/mol

GATCATACAATGATC ((((((...))))))
Tm [1]: 48.4 °C | folding enthalpy [2]: -39.5 kcal/mol

GATCATACCATGATC ((((((...))))))
Tm [1]: 48.9 °C | folding enthalpy [2]: -40.3 kcal/mol

GATCATACCGATGATC ((((((....))))))
Tm [1]: 46.9 °C | folding enthalpy [2]: -35.7 kcal/mol

GATCATACCTATGATC ((((((....))))))
Tm [1]: 48.6 °C | folding enthalpy [2]: -41.5 kcal/mol

GATCATACGCATGATC ((((((....))))))
Tm [1]: 48 °C | folding enthalpy [2]: -37 kcal/mol

GATCATACTATGATC ((((((...))))))
Tm [1]: 48.1 °C | folding enthalpy [2]: -35.7 kcal/mol

GATCATACTCATGATC ((((((....))))))
Tm [1]: 46.7 °C | folding enthalpy [2]: -34 kcal/mol

GATCATAGACATGATC ((((((....))))))
Tm [1]: 45.7 °C | folding enthalpy [2]: -34.4 kcal/mol

GATCATAGCTATGATC ((((((....))))))
Tm [1]: 50.7 °C | folding enthalpy [2]: -47.4 kcal/mol

GATCATAGGGATGATC ((((((....))))))
Tm [1]: 47.3 °C | folding enthalpy [2]: -34.1 kcal/mol

GATCATATAAATGATC ((((((....))))))
Tm [1]: 43.7 °C | folding enthalpy [2]: -29.9 kcal/mol

GATCATATGATGATC ((((((...))))))
Tm [1]: 48.1 °C | folding enthalpy [2]: -31.3 kcal/mol

GATCATATGCATGATC ((((((....))))))
Tm [1]: 48.2 °C | folding enthalpy [2]: -40.4 kcal/mol

GATCATATTATGATC ((((((...))))))
Tm [1]: 48.6 °C | folding enthalpy [2]: -35.9 kcal/mol

GATCATATTGATGATC ((((((....))))))
Tm [1]: 47.3 °C | folding enthalpy [2]: -31.9 kcal/mol

GATCATCAAAATGATC ((((((....))))))
Tm [1]: 45 °C | folding enthalpy [2]: -33.3 kcal/mol

GATCATCAACATGATC ((((((....))))))
Tm [1]: 42.6 °C | folding enthalpy [2]: -28.6 kcal/mol

GATCATCCAAATGATC ((((((....))))))
Tm [1]: 46.3 °C | folding enthalpy [2]: -36.9 kcal/mol

GATCATCCGAATGATC ((((((....))))))
Tm [1]: 47.2 °C | folding enthalpy [2]: -30.3 kcal/mol

GATCATCGAAATGATC ((((((....))))))
Tm [1]: 44.2 °C | folding enthalpy [2]: -29 kcal/mol

GATCATCGCGATGATC ((((((....))))))
Tm [1]: 59.7 °C | folding enthalpy [2]: -48.5 kcal/mol

GATCATCGGATGATC ((((((...))))))
Tm [1]: 45.9 °C | folding enthalpy [2]: -36.9 kcal/mol
